Measurements from ChEMBL document CHEMBL2311397, “Design and synthesis of cyclopropylamide analogues of combretastatin-A4 as novel microtubule-stabilizing agents” (J Med Chem, 2013).

Tests used:
Tubulin (Homo sapiens) [1] = target: T1, Tubulin (Homo sapiens) (UniProt P68371+Q9H4B7+P0DPH7+P68366+Q13509+Q71U36+P04350+Q3ZCM7+P07437+P68363+Q9BQE3+Q6PEY2+Q13885+Q9BVA1+Q9BUF5); experiment: Activation of tubulin (unknown origin) polymerization at 10 uM; type: protein-complex assay
In short: (§1)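 Purified brain tubulin (kit), final 3.0 mg/mL, in 80.0 mM PIPES sesquisodium pH 6.9, 2.0 mM MgCl2, 0.5 mM EGTA, 1 mM GTP, 10.2% glycerol; components prewarmed to 37 °C, reaction started by adding tubulin. A340 read each minute for 1 h. Single-point % stimulation used 10 μM compound; EC50 from 3.75, 7.5, 15, 30, 60 μM.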

A549 [2] = experiment: Cytotoxicity against human A549 cells after 48 hrs by MTT assay; type: functional, cell-based; conditions: Homo sapiens, A549, 48 h
In short: (§2)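 Log-phase cells (40000–50000 cells/mL) grown in DMEM with 10% fetal calf serum (5% CO2, 37 °C) and exposed 48 h to five concentrations, 3–5 replicates. Read-out was MTT with absorbance at 570 nm; IC50 reported as mean ± SD of three independent experiments. Resistant A549 and HeLa sublines were made by stepwise paclitaxel selection; resistance index = IC50(resistant)/IC50(sensitive).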

K562 = experiment: Cytotoxicity against human K562 cells after 48 hrs by MTT assay; type: functional, cell-based; conditions: Homo sapiens, K562, 48 h; in short: as §2
SW480 = experiment: Cytotoxicity against human SW480 cells after 48 hrs by MTT assay; type: functional, cell-based; in short: as §2
HeLa = experiment: Cytotoxicity against human HeLa cells after 48 hrs by MTT assay; type: functional, cell-based; conditions: Homo sapiens, HeLa, 48 h; in short: as §2
[3] = Cytotoxicity against human QGY cells after 48 hrs by MTT assay; type: functional, cell-based; in short: as §2
Tubulin = experiment: (§3) Activation of tubulin (unknown origin) polymerization; type: protein-complex assay, Homo sapiens; in short: as §1
Tubulin (Homo sapiens) [4] = target: T1, Tubulin (Homo sapiens); experiment: as §3; type: protein-complex assay; in short: as §1
Mus musculus = experiment: Toxicity in human A549 cells xenografted BALB/c nude mouse assessed as change in body weight at 30 mg/kg, ig; type: organism-based; parameters: dose 30 mg/kg, route intragastric; conditions: in vivo, po
In short: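 Male BALB/c nude mice, 5 weeks old (18–20 g), implanted subcutaneously in the right armpit with A549 tumor fragments (3 mm3). On day 13, at 100–200 mm3, daily intragastric dosing began: 100 or 500 mg/kg test compound, or 30 mg/kg paclitaxel, in Tween-80 diluted with saline. Vehicle given ip. Tumor volume and body weight followed; n = 6; inhibition rate at day 16.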

A549 [5] = experiment: Cytotoxicity against paclitaxel-resistant human A549 cells after 48 hrs by MTT assay; type: functional, cell-based; conditions: A549, 48 h; in short: as §2

Row | SMILES | Activity (Tubulin (Homo sapiens) [1]) [%] | IC50 (A549 [2]) [µM] | IC50 (K562) [µM] | IC50 (SW480; Homo sapiens, SW480, 48 h) [µM] | IC50 (HeLa) [µM] | IC50 ([3]; Homo sapiens, QGY, 48 h) [µM] | further results
1 | CCOC(=O)C1(C(=O)Nc2ccccc2)CC1c1cc(OC)c(OC)c(OC)c1 (cis isomer) | 23.2 | – | – | – | – | – | –
2 | CCOC(=O)[C@]1(C(=O)Nc2ccccc2Cl)C[C@H]1c1cc(OC)c(OC)c(OC)c1 | 28.6 | 13.4 | 20.7 | 25.6 | 42.4 | 28 | EC50 (Tubulin): 16.9 µM
3 | CCOC(=O)C1(C(=O)NCc2ccc(OC)cc2)CC1c1cc(OC)c(OC)c(OC)c1 (trans isomer) | 50 | – | – | – | – | – | –
4 | CCOC(=O)[C@]1(C(=O)NCc2ccc(C)cc2)C[C@H]1c1cc(OC)c(OC)c(OC)c1 | 79.3 | 13.3 | > 100 | 36.4 | 28.5 | 32.1 | Activity (Tubulin (Homo sapiens) [4]): Dose-dependent effect; EC50 (Tubulin): 5.83 µM
5 | CC(=O)O[C@H]1C(=O)[C@@]2(C)[C@H]([C@H](OC(=O)c3ccccc3)[C@]3(O)C[C@H](OC(=O)[C@H](O)[C@@H](NC(=O)c4ccccc4)c4ccccc4)C(C)=C1C3(C)C)[C@]1(OC(C)=O)CO[C@@H]1C[C@@H]2O [PACLITAXEL] | 245 | 0.0082 | 0.0157 | 0.0121 | – | 0.0113 | Activity (Mus musculus): Toxic; IC50 (A549 [5]): 1.04 µM; EC50 (Tubulin): 1.23 µM
6 | CCOC(=O)C1(C(=O)Nc2ccc(OC)cc2)CC1c1cc(OC)c(OC)c(OC)c1 (cis isomer) | 25 | – | – | – | – | – | –
7 | COc1cc([C@@H]2C[C@]2(CO)C(=O)Nc2ccccc2)cc(OC)c1OC | 31.5 | 24.1 | > 100 | 33.3 | 32 | 51.3 | EC50 (Tubulin): 14.3 µM
8 | CCOC(=O)[C@@]1(C(=O)NCc2ccc(C)cc2)C[C@@H]1c1cc(OC)c(OC)c(OC)c1 | – | > 100 | > 100 | > 100 | > 100 | > 100 | –
9 | CCOC(=O)C1(C(=O)Nc2cccc(Cl)c2)CC1c1cc(OC)c(OC)c(OC)c1 (stereo in doubt; cis) | 50 | – | – | – | – | – | –
10 | CCOC(=O)C1(C(=O)Nc2ccc(F)cc2)CC1c1cc(OC)c(OC)c(OC)c1 (trans isomer) | 7.9 | – | – | – | – | – | –
11 | CCOC(=O)C1(C(=O)NCc2ccc(C)cc2)CC1c1cc(OC)c(OC)c(OC)c1 (cis isomer) | – | 18.7 | > 100 | – | 33.2 | – | IC50 (SW480; sw480): 29 µM; IC50 ([3]; qgy): > 100 µM
12 | CCOC(=O)[C@]1(C(=O)Nc2ccccc2)C[C@@H]1c1cc(OC)c(OC)c(OC)c1 | – | 21.3 | > 100 | 31.7 | > 100 | 38.1 | –
13 | CCOC(=O)C1(C(=O)NCCc2ccc(F)cc2)CC1c1cc(OC)c(OC)c(OC)c1 (cis isomer) | 40.8 | – | – | – | – | – | –
14 | CCOC(=O)C1(C(=O)Nc2cccc([N+](=O)[O-])c2)CC1c1cc(OC)c(OC)c(OC)c1 (stereo in doubt; cis) | – | 76.4 | > 100 | – | 59.4 | > 100 | IC50 (SW480; sw480): > 100 µM
